Assay [1] has as its target Platelet-derived growth factor receptor alpha (Homo sapiens) (UniProt P16234). The assay is described as follows: Inhibition of PDGFRalpha phosphorylation in human EOL-1 cells after 90 mins by Western blot analysis. The format is cell-based. To be noted: EOL1. Summed up: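 EOL-1 cells (FIP1L1-PDGFRA, RPMI/10% FBS) treated 90 min with increasing compound doses. Lysed in lysis buffer with 1 mM NaVO4 and protease inhibitors, reduced, and run on Bis-Tris 4–12% gels. Western blot for phospho-PDGFRα and phospho-STAT5, with total PDGFRα and STAT5 as loading controls.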

Assay [2] addresses T1, Ephrin type-A receptor 8 (Homo sapiens) (UniProt P29322).
T1 sequence (whole entry): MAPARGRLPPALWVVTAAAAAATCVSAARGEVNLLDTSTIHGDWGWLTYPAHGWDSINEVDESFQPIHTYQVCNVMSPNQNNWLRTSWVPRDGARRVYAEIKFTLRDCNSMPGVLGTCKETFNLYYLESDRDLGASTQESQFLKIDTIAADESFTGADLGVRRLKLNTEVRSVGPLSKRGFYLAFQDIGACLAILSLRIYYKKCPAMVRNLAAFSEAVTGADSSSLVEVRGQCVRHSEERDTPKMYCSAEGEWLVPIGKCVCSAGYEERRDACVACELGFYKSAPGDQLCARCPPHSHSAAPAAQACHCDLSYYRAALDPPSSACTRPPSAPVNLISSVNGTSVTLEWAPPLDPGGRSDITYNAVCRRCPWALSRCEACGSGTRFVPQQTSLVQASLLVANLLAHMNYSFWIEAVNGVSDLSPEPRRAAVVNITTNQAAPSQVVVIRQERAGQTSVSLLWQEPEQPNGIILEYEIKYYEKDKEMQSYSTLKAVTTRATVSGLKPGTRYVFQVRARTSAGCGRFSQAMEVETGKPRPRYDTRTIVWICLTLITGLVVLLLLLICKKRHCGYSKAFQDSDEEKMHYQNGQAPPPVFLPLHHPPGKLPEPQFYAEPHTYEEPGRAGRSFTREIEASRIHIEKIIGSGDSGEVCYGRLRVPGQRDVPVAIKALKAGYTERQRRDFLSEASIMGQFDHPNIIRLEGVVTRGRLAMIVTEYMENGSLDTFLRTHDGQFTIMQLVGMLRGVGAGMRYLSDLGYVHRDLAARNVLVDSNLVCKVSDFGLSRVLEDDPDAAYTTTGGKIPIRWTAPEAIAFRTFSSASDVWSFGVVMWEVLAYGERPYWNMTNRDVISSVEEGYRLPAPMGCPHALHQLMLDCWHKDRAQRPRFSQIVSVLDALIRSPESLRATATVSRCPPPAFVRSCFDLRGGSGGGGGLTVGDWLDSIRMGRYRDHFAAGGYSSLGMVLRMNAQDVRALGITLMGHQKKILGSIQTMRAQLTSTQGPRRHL
The assay is described as follows: Inhibition of EPHA8 (unknown origin) transfected in mouse Ba/F3 cells up to 1 uM. To be noted: BaF3. The format is cell-based.

For assay [3], the target named is Tyrosine-protein kinase ABL2 (Homo sapiens) (UniProt P42684). The assay is described as follows: Inhibition of ABL2 (unknown origin) transfected in mouse Ba/F3 cells up to 1 uM. In kind it is cell-based. To be noted: BaF3.
The next assay deals with EOL1. The assay is described as follows: Cytotoxicity against human EOL-1 cells after 24 hrs by plate reader analysis. Conditions: EOL1, 24 h. In kind it is functional, cell-based. The method, boiled down:
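Cells in RPMI 1640 with 10% FBS at 37 °C and 5% CO2 were seeded at 100,000 cells/ml. They were treated for 24 h at 8 concentrations (50–6400 nM), each in triplicate, with DMSO as negative control. Viable cells were measured by ATP-lite luminescence, and EC50 was taken from dose–response curves.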

Assay [4] has as its target T2, Receptor-type tyrosine-protein kinase FLT3 (Mus musculus) (UniProt Q00342).
T2 sequence (whole entry): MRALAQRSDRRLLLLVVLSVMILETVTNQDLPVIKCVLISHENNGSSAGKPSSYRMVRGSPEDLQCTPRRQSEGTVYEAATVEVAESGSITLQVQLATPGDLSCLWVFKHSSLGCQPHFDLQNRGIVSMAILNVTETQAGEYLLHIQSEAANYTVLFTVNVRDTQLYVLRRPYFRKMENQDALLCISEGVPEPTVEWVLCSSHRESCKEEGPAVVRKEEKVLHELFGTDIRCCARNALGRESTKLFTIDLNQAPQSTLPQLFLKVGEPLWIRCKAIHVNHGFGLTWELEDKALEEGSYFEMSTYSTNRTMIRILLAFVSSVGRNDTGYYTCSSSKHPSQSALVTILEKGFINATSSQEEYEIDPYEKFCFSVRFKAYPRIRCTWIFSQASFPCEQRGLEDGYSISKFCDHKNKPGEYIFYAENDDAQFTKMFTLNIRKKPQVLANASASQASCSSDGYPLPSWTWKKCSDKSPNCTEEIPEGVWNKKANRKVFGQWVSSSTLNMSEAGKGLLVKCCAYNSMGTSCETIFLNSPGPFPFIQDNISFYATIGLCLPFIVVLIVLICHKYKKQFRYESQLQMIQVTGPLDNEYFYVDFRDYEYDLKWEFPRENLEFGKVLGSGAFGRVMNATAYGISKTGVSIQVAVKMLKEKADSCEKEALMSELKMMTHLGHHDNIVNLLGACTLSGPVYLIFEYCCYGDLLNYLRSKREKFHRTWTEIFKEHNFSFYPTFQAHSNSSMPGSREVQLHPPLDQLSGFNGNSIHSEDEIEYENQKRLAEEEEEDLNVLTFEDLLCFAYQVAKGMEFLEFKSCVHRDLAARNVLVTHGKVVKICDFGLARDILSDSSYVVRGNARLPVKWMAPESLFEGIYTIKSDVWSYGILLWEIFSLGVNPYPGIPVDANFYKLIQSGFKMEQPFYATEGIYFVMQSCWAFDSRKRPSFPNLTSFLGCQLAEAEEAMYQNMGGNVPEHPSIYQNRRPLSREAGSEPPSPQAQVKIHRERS
The assay is described as follows: Inhibition of FLT3 phosphorylation in mouse Ba/F3 cells transfected with FLT3-ITD at 50 nM after 90 mins by Western blot analysis. The format is cell-based. To be noted: BaF3. Summed up:
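Ba/F3-FLT3-ITD cells were treated for 90 min with increasing doses. They were lysed in buffer with 1 mM NaVO4 and protease inhibitors, then reduced and run on Bis-Tris 4–12% gels for Western blot. Phospho-FLT3 and phospho-STAT5 were detected, with total FLT3 and STAT5 as loading controls.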
In general terms: In western blotting, separated proteins are transferred to a membrane and probed.

The source made the active and inactive calls. No cut-off for these calls is given here.

The term EC50 denotes the midpoint of the concentration-response curve. Read a low EC50 as a more potent agent.

Platelet-derived growth factor receptor alpha (Homo sapiens), sequence (P16234 whole entry): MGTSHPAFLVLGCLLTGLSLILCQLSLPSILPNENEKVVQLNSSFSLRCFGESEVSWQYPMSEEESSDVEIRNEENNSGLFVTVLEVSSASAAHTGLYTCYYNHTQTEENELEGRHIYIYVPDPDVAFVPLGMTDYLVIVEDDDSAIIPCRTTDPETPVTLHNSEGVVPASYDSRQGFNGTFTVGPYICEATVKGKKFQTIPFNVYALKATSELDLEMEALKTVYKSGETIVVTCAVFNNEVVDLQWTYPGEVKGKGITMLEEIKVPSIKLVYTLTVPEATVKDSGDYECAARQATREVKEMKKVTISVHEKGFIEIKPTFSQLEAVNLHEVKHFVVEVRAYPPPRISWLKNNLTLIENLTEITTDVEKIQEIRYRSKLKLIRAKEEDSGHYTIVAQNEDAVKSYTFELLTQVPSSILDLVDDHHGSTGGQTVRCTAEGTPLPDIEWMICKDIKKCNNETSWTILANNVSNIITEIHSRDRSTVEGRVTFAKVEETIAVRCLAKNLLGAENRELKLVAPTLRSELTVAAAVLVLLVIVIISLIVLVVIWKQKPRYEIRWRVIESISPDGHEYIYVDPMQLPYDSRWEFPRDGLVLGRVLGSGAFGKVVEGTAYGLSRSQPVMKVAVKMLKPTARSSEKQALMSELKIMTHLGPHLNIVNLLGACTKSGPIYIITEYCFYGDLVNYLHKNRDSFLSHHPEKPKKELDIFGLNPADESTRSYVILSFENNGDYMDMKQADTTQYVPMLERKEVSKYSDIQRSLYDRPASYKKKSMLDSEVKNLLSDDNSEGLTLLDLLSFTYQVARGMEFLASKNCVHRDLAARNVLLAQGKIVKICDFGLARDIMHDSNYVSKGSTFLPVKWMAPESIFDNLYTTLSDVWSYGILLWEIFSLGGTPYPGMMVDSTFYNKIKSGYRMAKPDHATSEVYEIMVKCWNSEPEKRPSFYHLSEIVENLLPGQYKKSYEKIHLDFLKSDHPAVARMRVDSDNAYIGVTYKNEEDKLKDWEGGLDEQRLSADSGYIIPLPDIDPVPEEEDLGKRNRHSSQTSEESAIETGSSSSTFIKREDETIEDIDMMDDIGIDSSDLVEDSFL
Tyrosine-protein kinase ABL2 (Homo sapiens), sequence (P42684 whole entry): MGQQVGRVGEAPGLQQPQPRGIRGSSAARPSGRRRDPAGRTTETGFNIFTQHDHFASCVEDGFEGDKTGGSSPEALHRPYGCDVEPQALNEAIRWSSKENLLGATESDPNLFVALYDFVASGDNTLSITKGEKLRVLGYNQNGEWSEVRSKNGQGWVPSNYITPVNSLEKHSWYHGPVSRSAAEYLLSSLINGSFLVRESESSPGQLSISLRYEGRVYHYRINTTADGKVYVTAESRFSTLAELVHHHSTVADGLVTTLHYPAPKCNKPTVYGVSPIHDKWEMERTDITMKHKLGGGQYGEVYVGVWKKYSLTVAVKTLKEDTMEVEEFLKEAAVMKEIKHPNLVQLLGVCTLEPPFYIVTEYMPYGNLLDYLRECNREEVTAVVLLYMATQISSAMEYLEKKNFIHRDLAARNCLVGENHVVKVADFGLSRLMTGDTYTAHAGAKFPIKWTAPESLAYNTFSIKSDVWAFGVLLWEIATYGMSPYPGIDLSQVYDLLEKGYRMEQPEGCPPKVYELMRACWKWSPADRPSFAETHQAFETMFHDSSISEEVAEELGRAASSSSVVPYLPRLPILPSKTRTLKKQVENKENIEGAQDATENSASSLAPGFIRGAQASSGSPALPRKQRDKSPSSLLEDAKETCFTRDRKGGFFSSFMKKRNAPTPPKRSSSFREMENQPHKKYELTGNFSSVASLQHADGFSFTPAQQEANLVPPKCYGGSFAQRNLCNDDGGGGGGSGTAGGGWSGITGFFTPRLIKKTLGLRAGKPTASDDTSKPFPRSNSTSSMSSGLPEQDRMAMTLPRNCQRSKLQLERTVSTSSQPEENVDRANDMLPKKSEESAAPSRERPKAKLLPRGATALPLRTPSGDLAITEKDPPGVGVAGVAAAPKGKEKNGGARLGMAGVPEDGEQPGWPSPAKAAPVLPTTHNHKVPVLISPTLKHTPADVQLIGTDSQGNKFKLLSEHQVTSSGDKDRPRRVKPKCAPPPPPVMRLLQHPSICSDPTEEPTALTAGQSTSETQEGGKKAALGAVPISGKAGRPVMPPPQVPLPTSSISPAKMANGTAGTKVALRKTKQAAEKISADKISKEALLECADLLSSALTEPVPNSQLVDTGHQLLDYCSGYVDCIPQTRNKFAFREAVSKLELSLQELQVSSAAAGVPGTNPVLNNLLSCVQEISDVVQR

In the case of `Cc1ccc(-c2cc(NC(=O)c3ccc(F)cc3)[nH]n2)cc1`, the inhibition result in assay [1] was “inactive”.

In the case of `Fc1ccc(-c2n[nH]cc2-c2ccncc2)cc1Cl`, the inhibition result in assay [2] and in assay [3] was “inactive” each time.

Turning to `COc1ccc(C(=O)Nc2cc(-c3ccccc3)[nH]n2)cc1`, it took 70 nM to reach a half-maximal effect in the assay with EOL1 (EC50). Besides, the inhibition entry in assay [4] was “Active”.

The values are drawn from ChEMBL document CHEMBL2390926, “Identification of novel FLT3 kinase inhibitors” (Eur J Med Chem, 2013).
